Test results: ChEMBL document CHEMBL3272061, “Experiments of synthesis of dl-camptothecin. 4. Synthesis and antileukemic activity of dl-camptothecin analogues” (J Med Chem, 1976)
Activity calls are given as the source filed them. The rule behind the calls is not given here.

What was measured:
L1210 [1] = assay: Antileukemic activity against mouse L1210 cells allografted in BDF1 mouse assessed as increase in life span of host at 65.1 umol/kg, ip relative to control; assay type: functional
How it was run: (§1)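 BDF1 mice, 5 weeks old, were inoculated ip with 5×10^5 L1210 cells; test groups had 4 males and 4 females, controls 5 males and 5 females. A single ip dose was given on the day after inoculation, as a suspension in vehicle for the insoluble compounds. Read-out was increase in life span over controls, with survivors past 30 days counted as 30 days.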

L1210 [2] = assay: Antileukemic activity against mouse L1210 cells allografted in BDF1 mouse assessed as increase in life span of host at 130 umol/kg, ip relative to control; assay type: functional
How it was run: (§2)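 BDF1 mice, 5 weeks old, were inoculated ip with 5×10^5 L1210 cells in 0.1 ml saline. Test groups were 4 male and 4 female mice; controls were 5 male and 5 female. Insoluble compounds were suspended in vehicle. Dosing was ip, either once on the day after inoculation or daily for 5 days. Read-out was increase in life span over controls. Mice alive beyond 30 days were counted as 30 days and scored as survivors.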

L1210 [3] = assay: Antileukemic activity against mouse L1210 cells allografted in BDF1 mouse assessed as host survival at 5.56 umol/kg, ip after 30 days; assay type: functional, organism-based; how it was run: as §2
L1210 [4] = assay: Antileukemic activity against mouse L1210 cells allografted in BDF1 mouse assessed as host survival at 26 umol/kg, ip after 30 days; assay type: functional, organism-based
How it was run: (§3)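 BDF1 mice, 5 weeks old; test groups four males + four females, controls five + five. 5×10^5 L1210 cells in 0.1 ml saline given ip. Compound, suspended in suspending vehicle (sodium salt dissolved), injected ip once on the day after inoculation. Survival followed to 30 days; mice surviving beyond 30 days counted as 30 days and scored as survivor fraction; activity as increased life span over controls.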

L1210 [5] = assay: Antileukemic activity against mouse L1210 cells allografted in BDF1 mouse assessed as host survival at 65.1 umol/kg, ip after 30 days; assay type: functional, organism-based; how it was run: as §3
L1210 [6] = assay: Antileukemic activity against mouse L1210 cells allografted in BDF1 mouse assessed as host survival at 130 umol/kg, ip after 30 days; assay type: functional, organism-based; how it was run: as §3
[7] = Solubility of the compound; assay type: physicochemical
L1210 [8] = assay: Antileukemic activity against mouse L1210 cells allografted in BDF1 mouse assessed as increase in life span of host at 26 umol/kg, ip relative to control; assay type: functional; how it was run: as §1
L1210 [9] = assay: Antileukemic activity against mouse L1210 cells allografted in BDF1 mouse assessed as host survival at 139 umol/kg, ip after 30 days; assay type: functional, organism-based; how it was run: as §2
L1210 [10] = assay: Antileukemic activity against mouse L1210 cells allografted in BDF1 mouse assessed as host survival at 5.58 umol/kg, ip after 30 days; assay type: functional, organism-based; details: 5.56 umol/kg, in the assay text read “5.56 umol/kg” for “5.58 umol/kg”; how it was run: as §3
L1210 [11] = assay: Antileukemic activity against mouse L1210 cells allografted in BDF1 mouse assessed as host survival at 27.8 umol/kg, ip after 30 days; assay type: functional, organism-based; how it was run: as §2
L1210 [12] = assay: Antileukemic activity against mouse L1210 cells allografted in BDF1 mouse assessed as host survival at 69.4 umol/kg, ip after 30 days; assay type: functional, organism-based; how it was run: as §3
L1210 [13] = assay: Antileukemic activity against mouse L1210 cells allografted in BDF1 mouse assessed as increase in life span of host at 69.4 umol/kg, ip relative to control; assay type: functional; how it was run: as §1
L1210 [14] = assay: Antileukemic activity against mouse L1210 cells allografted in BDF1 mouse assessed as increase in life span of host at 139 umol/kg, ip relative to control; assay type: functional; how it was run: as §2
L1210 [15] = assay: Antileukemic activity against mouse L1210 cells allografted in BDF1 mouse assessed as host survival at 1 umol/kg, ip qd for 5 days measured after 30 days; assay type: functional, organism-based; how it was run: as §2
L1210 [16] = assay: Antileukemic activity against mouse L1210 cells allografted in BDF1 mouse assessed as host survival at 5 umol/kg, ip qd for 5 days measured after 30 days; assay type: functional, organism-based; how it was run: as §2
L1210 [17] = assay: Antileukemic activity against mouse L1210 cells allografted in BDF1 mouse assessed as host survival at 12.5 umol/kg, ip qd for 5 days measured after 30 days; assay type: functional, organism-based; how it was run: as §2
L1210 [18] = assay: Antileukemic activity against mouse L1210 cells allografted in BDF1 mouse assessed as host survival at 1 umol/kg, sc qd for 5 days measured after 30 days; assay type: functional, organism-based
L1210 [19] = assay: Antileukemic activity against mouse L1210 cells allografted in BDF1 mouse assessed as host survival at 5 umol/kg, sc qd for 5 days measured after 30 days; assay type: functional, organism-based
L1210 [20] = assay: Antileukemic activity against mouse L1210 cells allografted in BDF1 mouse assessed as host survival at 25 umol/kg, sc qd for 5 days measured after 30 days; assay type: functional, organism-based
L1210 [21] = assay: Antileukemic activity against mouse L1210 cells allografted in BDF1 mouse assessed as host survival at 5 umol/kg, po qd for 5 days measured after 30 days; assay type: functional, organism-based
L1210 [22] = assay: Antileukemic activity against mouse L1210 cells allografted in BDF1 mouse assessed as host survival at 12.5 umol/kg, po qd for 5 days measured after 30 days; assay type: functional, organism-based
L1210 [23] = assay: Antileukemic activity against mouse L1210 cells allografted in BDF1 mouse assessed as host survival at 25 umol/kg, po qd for 4 days measured after 30 days; assay type: functional, organism-based
L1210 [24] = assay: Antileukemic activity against mouse L1210 cells allografted in BDF1 mouse assessed as host survival at 65.8 umol/kg, ip after 30 days; assay type: functional, organism-based; how it was run: as §2
L1210 [25] = assay: Antileukemic activity against mouse L1210 cells allografted in BDF1 mouse assessed as host survival at 132 umol/kg, ip after 30 days; assay type: functional, organism-based; how it was run: as §2
L1210 [26] = assay: Antileukemic activity against mouse L1210 cells allografted in BDF1 mouse assessed as increase in life span of host at 26.3 umol/kg, ip relative to control; assay type: functional; how it was run: as §1
L1210 [27] = assay: Antileukemic activity against mouse L1210 cells allografted in BDF1 mouse assessed as increase in life span of host at 65.8 umol/kg, ip relative to control; assay type: functional; how it was run: as §1
L1210 [28] = assay: Antileukemic activity against mouse L1210 cells allografted in BDF1 mouse assessed as increase in life span of host at 132 umol/kg, ip relative to control; assay type: functional; how it was run: as §2
L1210 [29] = assay: Antileukemic activity against mouse L1210 cells allografted in BDF1 mouse assessed as increase in life span of host at 5.56 umol/kg, ip relative to control; assay type: functional; how it was run: as §1
L1210 [30] = assay: Antileukemic activity against mouse L1210 cells allografted in BDF1 mouse assessed as increase in life span of host at 27.8 umol/kg, ip relative to control; assay type: functional; how it was run: as §1

SMILES: C=CCC1(CC=C)C(=O)OCc2c1cc1n(c2=O)Cc2cc3ccccc3nc2-1
- ILS at 65.1 µmol/kg (L1210 [1]): 5%
- ILS at 130 µmol/kg (L1210 [2]): 1%
- Activity (L1210 [3]): inactive
- Activity (L1210 [4]): inactive
- Activity (L1210 [5]): inactive
- Activity (L1210 [6]): inactive
- solubility [7]: Insoluble
- ILS at 26 µmol/kg (L1210 [8]): -8%

SMILES: CCC1(CC)C(=O)OCc2c1cc1n(c2=O)Cc2cc3ccccc3nc2-1
- Activity (L1210 [9]): inactive
- Activity (L1210 [10]): inactive
- solubility [7]: Insoluble
- Activity (L1210 [11]): inactive
- Activity (L1210 [12]): inactive
- ILS at 69.4 µmol/kg (L1210 [13]): 5%
- ILS at 139 µmol/kg (L1210 [14]): -11%

SMILES: C=CCC1(O)C(=O)OCc2c1cc1n(c2=O)Cc2cc3ccccc3nc2-1 (stereo not drawn)
- Activity (L1210 [15]): inactive
- Activity (L1210 [16]): inactive
- Activity (L1210 [17]): inactive
- Activity (L1210 [18]): inactive
- Activity (L1210 [19]): inactive
- Activity (L1210 [20]): inactive
- Activity (L1210 [21]): inactive
- Activity (L1210 [22]): inactive
- Activity (L1210 [23]): inactive

SMILES: CCC1(O)C(=O)OCc2c1cc1n(c2=O)CC2Cc3ccccc3N(C=O)C12 (mixture of isomers)
- Activity (L1210 [24]): inactive
- Activity (L1210 [25]): inactive
- Activity (L1210 [3]): inactive
- solubility [7]: Insoluble
- ILS at 26.3 µmol/kg (L1210 [26]): -6%
- ILS at 65.8 µmol/kg (L1210 [27]): -9%
- ILS at 132 µmol/kg (L1210 [28]): -3%
- ILS at 5.56 µmol/kg (L1210 [29]): 34%
- ILS at 27.8 µmol/kg (L1210 [30]): > 244%
